In ChEMBL document CHEMBL3822413, “Design, synthesis, and evaluation of water-soluble morpholino-decorated paclitaxel prodrugs with remarkably decreased toxicity” (Bioorg Med Chem Lett, 2016):
≈ marks a conversion by molar mass, not a printed value. Calls of active or inactive are those of the source. The rule behind the calls is not given here.

Legend:
[1] = test system: CCRF S-180; assay: Antitumor activity against mouse S180 cells allografted in mouse assessed as tumor weight at 25 mg/kg, iv administered 4 time a day post 24 hrs of tumor implantation measured after 10 days (reference value: 7.35g); type: functional
[2] = Aqueous solubility of the compound; type: physicochemical
[3] = Ratio of aqueous solubility of compound to aqueous solubility of paclitaxel; type: physicochemical; settings: buffer
[4] = test system: MCF7; assay: Cytotoxicity against human MCF7 cells assessed as cell viability measured after 48 hrs by MTS assay; type: functional, cell-based; settings: MCF7, 48 h
Method in brief: (§1)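 MCF-7 and HeLa cells seeded at 4×10^3 cells/well 24 h before treatment, then exposed to compounds for 48 h or 72 h. Viability measured by MTS assay and IC50 derived; top concentration tested 1 µM.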

[5] = test system: MCF7; assay: Cytotoxicity against human MCF7 cells assessed as cell viability measured after 72 hrs by MTS assay; type: functional, cell-based; settings: MCF7, 72 h; method in brief: as §1
[6] = test system: HeLa; assay: Cytotoxicity against human HeLa cells assessed as cell viability measured after 48 hrs by MTS assay; type: functional, cell-based; method in brief: as §1
[7] = test system: HeLa; assay: Cytotoxicity against human HeLa cells assessed as cell viability measured after 72 hrs by MTS assay; type: functional, cell-based; method in brief: as §1
[8] = test system: Mus musculus; assay: Acute toxicity in mouse allografted with mouse S180 cells assessed as mouse survival at 90 mg/kg, iv administered 4 times per day post 24 hrs of tumor implantation; type: organism-based, CCRF S-180; settings: in vivo
[9] = test system: CCRF S-180; assay: Antitumor activity against mouse S180 cells allografted in mouse assessed as tumor growth inhibition at 25 mg/kg, iv administered 4 time a day post 24 hrs of tumor implantation measured after 10 days; type: functional; settings: CCRF S-180, iv, read-out: TGI
[10] = test system: Mus musculus; assay: Toxicity in mouse allografted with mouse S180 cells assessed as change in body weight at 25 mg/kg, iv administered 4 time a day post 24 hrs of tumor implantation measured after 10 days (reference value: -2.8%); type: organism-based, CCRF S-180; settings: in vivo, 240 h
[11] = test system: Mus musculus; assay: Toxicity in mouse allografted with mouse S180 cells assessed as mortality at 25 mg/kg, iv administered 4 time a day post 24 hrs of tumor implantation; type: organism-based, CCRF S-180; settings: in vivo
Method in brief: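 S-180 cells were implanted subcutaneously in mice, 8 per group. Starting 24 h later, dosing was iv every other day for 4 doses, with dose expressed as paclitaxel-equivalent. Prodrug vehicle was 5% glucose. Paclitaxel was given in cremophor/ethanol (50%/50%) diluted 10-fold with 5% glucose. Vehicle controls received 5% glucose. Deaths were counted up to day 10.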

[12] = Metabolic stability in mouse plasma assessed as compound degradation at 37 degC measured after 10 hrs; type: ADME, cell-free; settings: read-out: Drug degradation
Method in brief: (§2)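 Compound incubated in mouse plasma at 37 °C for up to 48 h. Remaining compound and released paclitaxel measured at intervals, expressed as detected concentration divided by total concentration. In a separate incubation, 10 mM dithiothreitol was added.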

[13] = test system: Plasma; assay: Metabolic stability in mouse plasma assessed as paclitaxel release at 37 degC in presence of dithiotheitol measured after 10 min; type: ADME, cell-free; method in brief: as §2
[14] = Chemical stability of the compound assessed as paclitaxel release in presence of FBS measured after 4 hrs by HPLC analysis; type: physicochemical; settings: cattle
Method in brief: (§3)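 Compound solution added to fetal bovine serum (400 µl into 3600 µl) and incubated at 37 °C. At set time points, 100 µl aliquots were quenched with 300 µl acetonitrile and centrifuged 5 min at 10,000 rpm. Supernatant analysed by HPLC for intact prodrug and released paclitaxel.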

[15] = test system: MCF7; assay: Cytotoxicity against human MCF7 cells at 1 uM by MTS assay; type: functional, cell-based; method in brief: as §1
[16] = test system: HeLa; assay: Cytotoxicity against human HeLa cells at 1 uM by MTS assay; type: functional, cell-based; method in brief: as §1
[17] = Chemical stability of the compound assessed as compound degradation in presence of FBS measured after 4 hrs by HPLC analysis; type: physicochemical; settings: cattle; method in brief: as §3
[18] = test system: Mus musculus; assay: Acute toxicity in mouse allografted with mouse S180 cells at 60 mg/kg, iv administered 4 times per day post 24 hrs of tumor implantation measured after 24 hrs; type: organism-based, CCRF S-180; settings: in vivo
[19] = Toxicity in mouse; type: organism-based; settings: in vivo
[20] = Chemical stability of the compound assessed as paclitaxel release in presence of FBS measured after 5 hrs by HPLC analysis; type: physicochemical; settings: cattle; method in brief: as §3

| Structure (SMILES) | solubility [2] | Ratio [3] | Drug metabolism [14] | Stability [17] | Drug metabolism [20] | Activity [1] | IC50 [4] | IC50 [5] | IC50 [6] | IC50 [7] | Survival [8] | inhibition in vivo at 25 mg/kg [9] | Activity [10] | Activity [11] | metabolised at 10 h [12] | Drug metabolism [13] | Activity [15] | Activity [16] | Activity [18] | MTD [19] |
| --- | --- | --- | --- | --- | --- | --- | --- | --- | --- | --- | --- | --- | --- | --- | --- | --- | --- | --- | --- | --- |
| CC(=O)O[C@H]1C(=O)[C@@]2(C)[C@H]([C@H](OC(=O)c3ccccc3)[C@]3(O)C[C@H](OC(=O)[C@H](OC(=O)OCCSSCC(=O)N[C@H](CC(=O)NCCN4CCOCC4)C(=O)NCCN4CCOCC4)[C@@H](NC(=O)c4ccccc4)c4ccccc4)C(C)=C1C3(C)C)[C@]1(OC(C)=O)CO[C@@H]1C[C@@H]2O | 5000 µg/mL (≈ 3600 µM) | 20000 |  |  |  | 3.43 g | 7.45 nM | 4.07 nM | 20.6 nM | 14 nM | 1 weeks | 54% | -16.1% | Non-toxic | 100% | metabolite_detected |  |  |  |  |
| CC(=O)O[C@H]1C(=O)[C@@]2(C)[C@H]([C@H](OC(=O)c3ccccc3)[C@]3(O)C[C@H](OC(=O)[C@H](O)[C@@H](NC(=O)c4ccccc4)c4ccccc4)C(C)=C1C3(C)C)[C@]1(OC(C)=O)CO[C@@H]1C[C@@H]2O [PACLITAXEL] |  |  |  |  |  | 3.34 g | 3.1 nM | 1.25 nM | 23.3 nM | 12.6 nM |  | 56% | -28.1% |  |  |  |  |  | Toxic | 30 mg/kg |
| CC(=O)O[C@H]1C(=O)[C@@]2(C)[C@H]([C@H](OC(=O)c3ccccc3)[C@]3(O)C[C@H](OC(=O)[C@H](OC(=O)CCC(=O)NCCN4CCOCC4)[C@@H](NC(=O)c4ccccc4)c4ccccc4)C(C)=C1C3(C)C)[C@]1(OC(C)=O)CO[C@@H]1C[C@@H]2O | 500 µg/mL (≈ 469 µM) | 2000 |  |  | metabolite_detected |  | 4.23 nM | 0.74 nM | 19.8 nM | 14.6 nM |  |  |  |  |  |  |  |  |  |  |

Now from value to compound, other results behind:

| solubility [2] | Ratio [3] | Drug metabolism [14] | Stability [17] | Drug metabolism [20] | Structure (SMILES) | Activity [1] | IC50 [4] | IC50 [5] | IC50 [6] | IC50 [7] | Survival [8] | inhibition in vivo at 25 mg/kg [9] | Activity [10] | Activity [11] | metabolised at 10 h [12] | Drug metabolism [13] | Activity [15] | Activity [16] | Activity [18] | MTD [19] |
| --- | --- | --- | --- | --- | --- | --- | --- | --- | --- | --- | --- | --- | --- | --- | --- | --- | --- | --- | --- | --- |
| 100 µg/mL (≈ 102 µM) | 400 |  |  |  | CC(=O)O[C@H]1C(=O)[C@@]2(C)[C@H]([C@H](OC(=O)c3ccccc3)[C@]3(O)C[C@H](OC(=O)[C@H](OC(=O)CN4CCOCC4)[C@@H](NC(=O)c4ccccc4)c4ccccc4)C(C)=C1C3(C)C)[C@]1(OC(C)=O)CO[C@@H]1C[C@@H]2O |  | 12 nM | 3.49 nM | 49.2 nM | 22.9 nM |  |  |  |  |  |  |  |  |  |  |
| 500 µg/mL (≈ 495 µM) | 2000 | metabolite_notdetected | Unstable |  | CC(=O)O[C@H]1C(=O)[C@@]2(C)[C@H]([C@H](OC(=O)c3ccccc3)[C@]3(O)C[C@H](OC(=O)[C@H](OC(=O)NCCN4CCOCC4)[C@@H](NC(=O)c4ccccc4)c4ccccc4)C(C)=C1C3(C)C)[C@]1(OC(C)=O)CO[C@@H]1C[C@@H]2O |  | > 1000 nM | > 1000 nM | > 1000 nM | > 1000 nM |  |  |  |  |  |  | inactive | inactive |  |  |
